From ChEMBL document CHEMBL2380295, “Structure-activity studies on the side chain of a simplified analog of aplysiatoxin (aplog-1) with anti-proliferative activity” (Bioorg Med Chem, 2013) come the findings set out here.

In the first series the test system is PC-3. Briefly: Growth inhibition of human PC3 cells after 48 hrs by sulforhodamine B assay. The settings on record: PC-3, 48 h. In kind it is functional. In short, it runs like this: (§1)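 Yamori 39-line human cancer panel, NCI method with modifications. Cells plated in RPMI 1640 plus 5% FBS, attached overnight, then exposed 48 h to compound at 10^-8, 10^-7, 10^-6, 10^-5 and 10^-4 M. Sulforhodamine B staining read at 525 nm; % growth = 100[(T−T0)/(C−T0)] from duplicate-point averages, with T0 the time-zero absorbance. GI50 is the concentration giving 50.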
For orientation: GI50 means the concentration that inhibits growth by half. On to `CC(=O)Nc1ccc(CCCC[C@@H]2C[C@@H]3C[C@@]4(O[C@H](CCC4(C)C)CC(=O)O[C@@H](CO)CC(=O)O3)O2)cc1O`, for which the concentration for 50% growth inhibition (GI50) is 20.9 µM.

The next series concerns MCF7. Briefly: Growth inhibition of human MCF7 cells after 48 hrs by sulforhodamine B assay. In kind it is functional. The note with it: MCF7, 48 h. The method in brief:
as §1
In general terms: The SRB assay estimates cell density from bound dye.
For the compound `CC(=O)Nc1ccc(CCCC[C@@H]2C[C@@H]3C[C@@]4(O[C@H](CCC4(C)C)CC(=O)O[C@@H](CO)CC(=O)O3)O2)cc1O`, it took 40.7 µM to inhibit growth by half (GI50). This counts as double-digit micromolar.

Another series deals with HT-29. Briefly: Growth inhibition of human HT-29 cells after 48 hrs by sulforhodamine B assay. The note with it: HT-29, 48 h. In kind it is functional. The method in brief:
as §1
In turn, `CC(=O)Nc1ccc(CCCC[C@@H]2C[C@@H]3C[C@@]4(O[C@H](CCC4(C)C)CC(=O)O[C@@H](CO)CC(=O)O3)O2)cc1O` had a GI50 of 19.5 µM.

The next series has as its system Human gammaherpesvirus 4. Briefly: Induction of EBV-early antigen expressed in human Raji cells at 10^-7 M after 48 hrs by immunofluorescence assay relative to control. The settings on record: human gammaherpesvirus 4, raji, 0.1 µM. In kind it is organism-based. The method in brief:
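Raji B-lymphoblastoid cells (5 × 10^5/mL) in RPMI 1640 with 10% FBS, with 4 mM sodium n-butyrate as synergist and test compound at 10^-7 or 10^-6 M (final DMSO 0.4%). Incubated 48 h at 37 °C under 5% CO2. Smears were stained by indirect immunofluorescence using NPC patient serum and FITC anti-human IgG. At least 500 cells counted; % EA-positive recorded; n = 3, SEM.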
With `CC(=O)Nc1ccc(CCCC[C@@H]2C[C@@H]3C[C@@]4(O[C@H](CCC4(C)C)CC(=O)O[C@@H](CO)CC(=O)O3)O2)cc1O`, the Activity came out at 2.4%.

For another series, the system named is NCI-H23. Put plainly: Growth inhibition of human NCI-H23 cells after 48 hrs by sulforhodamine B assay. The class given is functional. The settings on record: NCI-H23, 48 h. The method in brief: as §1
The compound `CC(=O)Nc1ccc(CCCC[C@@H]2C[C@@H]3C[C@@]4(O[C@H](CCC4(C)C)CC(=O)O[C@@H](CO)CC(=O)O3)O2)cc1O` had a GI50 of 33.9 µM.

The test system of the next series is NCI-H460. Briefly: Growth inhibition of human NCI-H460 cells after 48 hrs by sulforhodamine B assay. In kind it is functional. The settings on record: NCI-H460, 48 h. The method in brief: as §1
`CC(=O)Nc1ccc(CCCC[C@@H]2C[C@@H]3C[C@@]4(O[C@H](CCC4(C)C)CC(=O)O[C@@H](CO)CC(=O)O3)O2)cc1O` had a GI50 of 20.4 µM.

The test system of another series is OVCAR-3. Briefly: Growth inhibition of human OVCAR3 cells after 48 hrs by sulforhodamine B assay. The class given is functional. The settings on record: OVCAR-3, 48 h. In short, it runs like this:
as §1
`CC(=O)Nc1ccc(CCCC[C@@H]2C[C@@H]3C[C@@]4(O[C@H](CCC4(C)C)CC(=O)O[C@@H](CO)CC(=O)O3)O2)cc1O`: the GI50 is 23.4 µM.

Tested on in another series: not listed separately
Put plainly: Cytotoxicity against human Raji cells assessed as cell viability at 10^-6 M. In kind it is cell-based. The settings on record: read-out: Activity.
With `CC(=O)Nc1ccc(CCCC[C@@H]2C[C@@H]3C[C@@]4(O[C@H](CCC4(C)C)CC(=O)O[C@@H](CO)CC(=O)O3)O2)cc1O`, the viability at 1 µM turned out to be 60%.

The target in the next series is T1, Protein kinase C delta type (Homo sapiens, UniProt Q05655). Put plainly: Inhibition of [3H]PDBu binding to PKCdelta-C1A domain peptide (unknown origin).
T1 sequence (Q05655 whole entry, the tested form may be a part): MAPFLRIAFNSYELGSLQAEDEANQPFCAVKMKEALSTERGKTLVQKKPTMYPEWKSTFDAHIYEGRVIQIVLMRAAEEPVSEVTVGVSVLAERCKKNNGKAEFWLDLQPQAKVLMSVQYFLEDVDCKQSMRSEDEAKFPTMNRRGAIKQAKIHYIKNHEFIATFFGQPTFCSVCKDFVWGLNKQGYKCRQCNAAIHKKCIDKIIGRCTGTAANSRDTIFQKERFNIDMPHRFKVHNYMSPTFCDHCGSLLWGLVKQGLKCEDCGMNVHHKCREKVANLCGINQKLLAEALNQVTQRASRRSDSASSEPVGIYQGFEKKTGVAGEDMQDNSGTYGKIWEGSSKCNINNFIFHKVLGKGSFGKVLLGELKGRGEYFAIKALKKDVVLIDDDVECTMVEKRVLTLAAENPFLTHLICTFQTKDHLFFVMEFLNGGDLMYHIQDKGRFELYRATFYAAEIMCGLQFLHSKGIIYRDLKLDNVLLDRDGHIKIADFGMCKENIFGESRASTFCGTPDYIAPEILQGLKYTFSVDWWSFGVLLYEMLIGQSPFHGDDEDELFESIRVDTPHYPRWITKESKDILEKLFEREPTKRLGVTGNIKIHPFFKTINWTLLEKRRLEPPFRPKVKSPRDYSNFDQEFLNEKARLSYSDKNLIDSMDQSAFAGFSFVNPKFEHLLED
Conditions: not given
The method in brief: (§2)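 Competitive [3H]PDBu binding used 14 or 40 nM PKCδ C1 peptide and 20 nM [3H]PDBu (19.6 Ci/mmol), in 50 mM Tris-maleate (pH 7.4 at 4 °C) with 50 µg/mL phosphatidylserine, 3 mg/mL bovine γ-globulin and varied inhibitor concentrations. IC50 was taken as 50% inhibition of specific binding. Ki was derived by the Sharkey–Blumberg method.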
For orientation: Ki means a measure of affinity in units of concentration, obtained from inhibition or displacement. High values mean weaker binding, low ones tighter binding. `CC(=O)Nc1ccc(CCCC[C@@H]2C[C@@H]3C[C@@]4(O[C@H](CCC4(C)C)CC(=O)O[C@@H](CO)CC(=O)O3)O2)cc1O` came in with a Ki of 0.29 µM.

The test system of another series is DU-145. Put plainly: Growth inhibition of human DU145 cells after 48 hrs by sulforhodamine B assay. The class given is functional. The note with it: DU-145, 48 h. In short, it runs like this:
as §1
Compound `CC(=O)Nc1ccc(CCCC[C@@H]2C[C@@H]3C[C@@]4(O[C@H](CCC4(C)C)CC(=O)O[C@@H](CO)CC(=O)O3)O2)cc1O` had a concentration for 50% growth inhibition (GI50) of 29.5 µM. In other words, the double-digit micromolar range.

The next series concerns SNB-78. Put plainly: Growth inhibition of human SNB78 cells after 48 hrs by sulforhodamine B assay. In kind it is functional. The note with it: SNB-78, 48 h. The method in brief:
as §1
Consider `CC(=O)Nc1ccc(CCCC[C@@H]2C[C@@H]3C[C@@]4(O[C@H](CCC4(C)C)CC(=O)O[C@@H](CO)CC(=O)O3)O2)cc1O`, for which it took 51.3 µM to inhibit growth by half (GI50).

A further series relates to DMS-114. Briefly: Growth inhibition of human DMS114 cells after 48 hrs by sulforhodamine B assay. In kind it is functional. The note with it: DMS-114, 48 h. In short, it runs like this: as §1
As for `CC(=O)Nc1ccc(CCCC[C@@H]2C[C@@H]3C[C@@]4(O[C@H](CCC4(C)C)CC(=O)O[C@@H](CO)CC(=O)O3)O2)cc1O`, the GI50 was 20.9 µM.

A further series has as its system A549. Put plainly: Growth inhibition of human A549 cells after 48 hrs by sulforhodamine B assay. In kind it is functional. The settings on record: A549, 48 h. The method in brief: as §1
In the case of `CC(=O)Nc1ccc(CCCC[C@@H]2C[C@@H]3C[C@@]4(O[C@H](CCC4(C)C)CC(=O)O[C@@H](CO)CC(=O)O3)O2)cc1O`, growth was halved (GI50) at 15.1 µM.

The subject of a further series is HCT-15. Briefly: Growth inhibition of human HCT15 cells after 48 hrs by sulforhodamine B assay. The class given is functional. The settings on record: HCT-15, 48 h. The method in brief: as §1
As to `CC(=O)Nc1ccc(CCCC[C@@H]2C[C@@H]3C[C@@]4(O[C@H](CCC4(C)C)CC(=O)O[C@@H](CO)CC(=O)O3)O2)cc1O`, it took 33.9 µM to inhibit growth by half (GI50). This lies in the double-digit micromolar range.

The test system of the next series is U-251. Put plainly: Growth inhibition of human U251 cells after 48 hrs by sulforhodamine B assay. The class given is functional. The note with it: U-251, 48 h. In short, it runs like this:
as §1
In the case of `CC(=O)Nc1ccc(CCCC[C@@H]2C[C@@H]3C[C@@]4(O[C@H](CCC4(C)C)CC(=O)O[C@@H](CO)CC(=O)O3)O2)cc1O`, the GI50 is 26.9 µM. This lies in the double-digit micromolar range.

Tested on in another series: not listed separately
Put plainly: Growth inhibition of human HBC4 cells after 48 hrs by sulforhodamine B assay. In kind it is functional. The note with it: HBC4, 48 h. The method in brief: as §1
On to `CC(=O)Nc1ccc(CCCC[C@@H]2C[C@@H]3C[C@@]4(O[C@H](CCC4(C)C)CC(=O)O[C@@H](CO)CC(=O)O3)O2)cc1O`, for which the GI50 is 2.45 µM.

Tested on in another series: not listed separately
Briefly: Growth inhibition of human MKN1 cells after 48 hrs by sulforhodamine B assay. The note with it: MKN-1, 48 h. The class given is functional. In short, it runs like this:
as §1
For `CC(=O)Nc1ccc(CCCC[C@@H]2C[C@@H]3C[C@@]4(O[C@H](CCC4(C)C)CC(=O)O[C@@H](CO)CC(=O)O3)O2)cc1O`, halving of growth (GI50) required 34.7 µM.

Another series addresses T1, Protein kinase C delta type. Briefly: Inhibition of [3H]PDBu binding to PKCdelta-C1B domain peptide (unknown origin).
Conditions: not given
In short, it runs like this: as §2
`CC(=O)Nc1ccc(CCCC[C@@H]2C[C@@H]3C[C@@]4(O[C@H](CCC4(C)C)CC(=O)O[C@@H](CO)CC(=O)O3)O2)cc1O` had a Ki of 0.036 µM. In other words, the double-digit nanomolar range.

For another series, the system named is St-4. Briefly: Growth inhibition of human St-4 cells after 48 hrs by sulforhodamine B assay. The class given is functional. The settings on record: St-4, 48 h. In short, it runs like this:
as §1
Regarding `CC(=O)Nc1ccc(CCCC[C@@H]2C[C@@H]3C[C@@]4(O[C@H](CCC4(C)C)CC(=O)O[C@@H](CO)CC(=O)O3)O2)cc1O`, the GI50 was 2.14 µM. This counts as single-digit micromolar.

Tested on in the next series: not listed separately
Briefly: Growth inhibition of human BSY1 cells after 48 hrs by sulforhodamine B assay. In kind it is functional. The settings on record: BSY-1, 48 h. The method in brief:
as §1
Compound `CC(=O)Nc1ccc(CCCC[C@@H]2C[C@@H]3C[C@@]4(O[C@H](CCC4(C)C)CC(=O)O[C@@H](CO)CC(=O)O3)O2)cc1O` gave a GI50 of 26.3 µM.

The next series has as its system LOX IMVI. Briefly: Growth inhibition of human LOXIMVI cells after 48 hrs by sulforhodamine B assay. The class given is functional.
Conditions: not given
In short, it runs like this:
as §1
In turn, `CC(=O)Nc1ccc(CCCC[C@@H]2C[C@@H]3C[C@@]4(O[C@H](CCC4(C)C)CC(=O)O[C@@H](CO)CC(=O)O3)O2)cc1O` gave a GI50 of 12.9 µM. This lies in the double-digit micromolar range.

Tested on in the next series: not listed separately
Put plainly: Growth inhibition of human RXF631L cells after 48 hrs by sulforhodamine B assay. In kind it is functional. The settings on record: RXF 631, 48 h. In short, it runs like this: as §1
Turning to `CC(=O)Nc1ccc(CCCC[C@@H]2C[C@@H]3C[C@@]4(O[C@H](CCC4(C)C)CC(=O)O[C@@H](CO)CC(=O)O3)O2)cc1O`, it took 28.8 µM to inhibit growth by half (GI50).

The subject of a further series is OVCAR-4. Briefly: Growth inhibition of human OVCAR4 cells after 48 hrs by sulforhodamine B assay. In kind it is functional. The settings on record: OVCAR-4, 48 h. The method in brief: as §1
With `CC(=O)Nc1ccc(CCCC[C@@H]2C[C@@H]3C[C@@]4(O[C@H](CCC4(C)C)CC(=O)O[C@@H](CO)CC(=O)O3)O2)cc1O`, the GI50 was 37.2 µM.
